Measured values as given in ChEMBL document CHEMBL4118144, “Design, Synthesis, and Testing of Potent, Selective Hepsin Inhibitors via Application of an Automated Closed-Loop Optimization Platform” (J Med Chem, 2018).
Activity calls are given as the source filed them. The calls are words filed in the database; no cut-off is given here.

Key:
[1] = Chromatographic hydrophobicity index, log D of the compound at pH 7 by HPLC/UV analysis; assay type: physicochemical; conditions: buffer
Serine protease hepsin [2] = molecular target: Serine protease hepsin (Homo sapiens, UniProt P05981, D161E/R162K); assay: Inhibition of recombinant C-terminal His10-tagged human Hepsin (R45 to […] residues) D161E/ R162K double mutant expressed in mouse NS0 cells using Boc-QRR-AMC as substrate after 15 mins by automated fluorescence assay
Method in brief: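 On-line assay integrated with the flow-synthesis platform: a 20 µL aliquot of each product solution captured automatically, HPLC-purified, then diluted and assayed.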

Serine protease hepsin [3] = molecular target: T1, Serine protease hepsin (Homo sapiens, UniProt P05981); assay: Inhibition of doxycycline induced hepsin-mediated conversion of Pro-HGF into active form in human MCF10A cells assessed as decrease in MET phosphorylation (Tyr1243/1245) at 1 to 10 uM preincubated for 30 mins followed by recombinant human pro-HGF addition measured after 30 mins by immunoblot method; assay type: cell-based
T1 sequence (P05981 1-162 limits assumed): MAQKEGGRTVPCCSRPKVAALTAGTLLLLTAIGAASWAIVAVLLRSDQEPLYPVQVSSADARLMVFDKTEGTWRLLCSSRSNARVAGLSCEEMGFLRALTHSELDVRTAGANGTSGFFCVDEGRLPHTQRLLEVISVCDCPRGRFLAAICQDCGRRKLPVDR
T1 sequence (P05981 163-417 limits assumed): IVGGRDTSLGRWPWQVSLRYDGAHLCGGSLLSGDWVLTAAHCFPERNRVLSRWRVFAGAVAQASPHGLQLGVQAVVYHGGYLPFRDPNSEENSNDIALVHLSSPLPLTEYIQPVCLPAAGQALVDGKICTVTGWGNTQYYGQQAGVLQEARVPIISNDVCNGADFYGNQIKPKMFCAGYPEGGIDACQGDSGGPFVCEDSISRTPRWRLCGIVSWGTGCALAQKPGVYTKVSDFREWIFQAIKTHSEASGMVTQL
Method in brief: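 Dox-induced MCF10A-Indu20-hepsin cells given DMSO or inhibitor for 30 min, then 50 ng/mL recombinant human Pro-HGF; MET phosphorylation (Tyr1243/1245) detected by immunoblotting.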

Serine protease hepsin [4] = molecular target: T1, Serine protease hepsin; assay: Inhibition of doxycycline induced hepsin-mediated loss of desmosomal junctions in human MCF10A cells at 1 to 10 uM preincubated for 30 mins followed by doxycycline addition measured after 6 hrs by desmoglein 2 staining-based confocal immunofluorescence microscopic analysis; assay type: cell-based
Method in brief: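 MCF10A-Indu20-hepsin cells on coverslips pretreated 30 min with 1 or 10 µM compound or DMSO, then 100 ng/mL Dox for 6 h. Desmoglein 2 immunofluorescence: continuous pericellular staining scored positive, discontinuous or absent scored negative. Cells counted in 10 fields per treatment across three biological replicates; reported as percentages.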

Serine protease hepsin [5] = molecular target: T1, Serine protease hepsin; assay: Inhibition of hepsin-mediated conversion of Pro-HGF into active form in human HCC1937 cells assessed as decrease in MET phosphorylation at 1 uM preincubated for 30 mins followed by recombinant human pro-HGF addition measured after 30 mins by immunoblot method; assay type: cell-based
Method in brief: (§1)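 Hs578T or HCC1937 breast cells incubated with DMSO or inhibitor, then 50 ng/mL recombinant human Pro-HGF added; MET pathway activation (phospho-MET) assessed by immunoblotting.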

[6] = system: Serine protease hepsin (Homo sapiens), P05981 [D161E,R162K]; assay: Inhibition of recombinant C-terminal His10-tagged human Hepsin (R45 to […] residues) D161E/ R162K double mutant expressed in mouse NS0 cells assessed as decrease in HGF alpha chain formation at 1 uM incubated for 30 mins in presence of recombinant human pro-HGF by immunoblot method; assay type: cell-based
Serine protease hepsin (Homo sapiens), P05981 [D161E,R162K], sequence (P05981 whole entry D161E/R162K): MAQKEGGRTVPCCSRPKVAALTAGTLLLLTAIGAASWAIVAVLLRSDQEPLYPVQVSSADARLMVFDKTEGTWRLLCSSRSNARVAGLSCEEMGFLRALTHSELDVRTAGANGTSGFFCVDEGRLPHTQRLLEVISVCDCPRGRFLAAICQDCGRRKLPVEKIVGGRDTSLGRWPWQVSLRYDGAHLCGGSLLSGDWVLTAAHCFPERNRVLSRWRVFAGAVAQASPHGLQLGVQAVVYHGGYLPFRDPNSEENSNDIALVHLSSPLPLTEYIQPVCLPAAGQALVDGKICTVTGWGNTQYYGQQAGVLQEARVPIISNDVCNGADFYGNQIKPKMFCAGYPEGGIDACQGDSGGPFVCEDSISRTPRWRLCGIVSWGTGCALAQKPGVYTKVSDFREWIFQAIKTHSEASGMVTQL
Method in brief: (§2)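 Recombinant human Pro-HGF incubated with recombinant human hepsin plus inhibitor at 37°C for 30 min; processing analysed by immunoblot with an antibody recognizing Pro-HGF and the α and β chains.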

Serine protease hepsin [7] = molecular target: T1, Serine protease hepsin; assay: Inhibition of hepsin-mediated conversion of Pro-HGF into active form in human Hs578T cells assessed as decrease in MET phosphorylation at 1 uM preincubated for 30 mins followed by recombinant human pro-HGF addition measured after 30 mins by immunoblot method; assay type: cell-based; method in brief: as §1
[8] = system: Serine protease hepsin (Homo sapiens), P05981 [D161E,R162K]; assay: Inhibition of recombinant C-terminal His10-tagged human Hepsin (R45 to […] residues) D161E/ R162K double mutant expressed in mouse NS0 cells assessed as decrease in HGF beta chain formation at 1 uM incubated for 30 mins in presence of recombinant human pro-HGF by immunoblot method; assay type: cell-based; method in brief: as §2

SMILES | chromatographic logD [1] | IC50 (Serine protease hepsin [2]) [nM] | inhibition (Serine protease hepsin [3]) | inhibition (Serine protease hepsin [4]) | inhibition (Serine protease hepsin [5]) | inhibition [6] | inhibition (Serine protease hepsin [7]) | inhibition [8]
Cc1ccc(S(=O)(=O)N[C@@H](C(=O)Nc2ccc(C(=N)N)cc2)C2CCCCC2)cc1 | 1.3 | 33 |  |  |  |  |  | 
Cc1ccc(S(=O)(=O)N[C@@H](C(=O)Nc2ccc(C(=N)N)cc2)c2ccccc2)cc1 |  |  | Active | Active | Active | Active | Active | Active
N=C(N)c1ccc(NC(=O)[C@H](NS(=O)(=O)c2ccc(F)cc2)C2CCCCC2)cc1 |  | 90 |  |  |  |  |  | 
